Test results from publication PMC5598522 (Toxicology Reports, 2014).
Marks after values point to notes of the source that are not given here.

Assays:
Plasma exposure = format: in vivo, rat; settings: carcinogenicity bioassay, Ticagrelor 180 mg/kg/day
Wistar rats = experiment: Tumor findings in rat 2-year carcinogenicity bioassay; format: in vivo; settings: female rats, 2 years
Procedure, shortened: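 Wistar Han rats, 50 per sex per group (100 control females), started at seven weeks old and gavaged daily for 2 years at 0, 20, 60 or 180 mg/kg/day (females) in 1% carboxymethylcellulose/0.1% polysorbate 80. Full tissue list was paraffin-embedded, H&E-stained, examined microscopically and peer reviewed. Histology analysed by two-tailed Fisher's exact test; tumours by multiple testing at 5% significance.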

[1] = Body weight and food consumption in rat 2 year carcinogenicity study; format: in vivo
Procedure, shortened: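 Seven-week-old Wistar Han rats, 50 per sex per group, gavaged daily for 2 years with 0, 20, 60 or 180 (female)/120 (male) mg/kg/day. Vehicle was 1% carboxymethylcellulose with 0.1% polysorbate 80 (w/v) at 5 mL/kg. Body weights taken pretreatment, daily to Week 13, then weekly. Analysis by Hartley's jackknifed F-max test and Fisher's F-protected t-test.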

[2] = tested on: L5178Y/TK + 1 mouse lymphoma cells; experiment: Mouse lymphoma in vitro assay; format: cell-based
Procedure, shortened: (§1)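 Genotoxicity screens. Ames: Salmonella strains exposed to 3–3000 μg/plate with and without metabolic activation; read-out was reverse-mutation frequency. Mouse lymphoma: L5178Y/TK+ cells treated for 4 h with S9 (15.7–41.8 μg/mL), for 4 h without S9 (5.23–15.7 μg/mL), and for 24 h without S9; read-out was clone number. Micronucleus: male and female Alderly Park rats given 2000 mg/kg; micronuclei scored 24 or 48 h post-dose.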

[3] = tested on: Alderly Park (Wistar derived) rats; experiment: Rat micronucleus in vivo assay; settings: 2000 mg/kg
Procedure, shortened: as §1

[4] = Exposure in rat micronucleus in vivo assay; settings: Alderly Park (Wistar derived), 2000 mg/kg
dopamine D2L receptor = dopamine D2L receptor (Homo sapiens, UniProt P14416); experiment: Dopamine D2L receptor radioligand binding; settings: 10 μM, human recombinant CHO cells
dopamine D2L receptor, sequence (P14416 whole entry): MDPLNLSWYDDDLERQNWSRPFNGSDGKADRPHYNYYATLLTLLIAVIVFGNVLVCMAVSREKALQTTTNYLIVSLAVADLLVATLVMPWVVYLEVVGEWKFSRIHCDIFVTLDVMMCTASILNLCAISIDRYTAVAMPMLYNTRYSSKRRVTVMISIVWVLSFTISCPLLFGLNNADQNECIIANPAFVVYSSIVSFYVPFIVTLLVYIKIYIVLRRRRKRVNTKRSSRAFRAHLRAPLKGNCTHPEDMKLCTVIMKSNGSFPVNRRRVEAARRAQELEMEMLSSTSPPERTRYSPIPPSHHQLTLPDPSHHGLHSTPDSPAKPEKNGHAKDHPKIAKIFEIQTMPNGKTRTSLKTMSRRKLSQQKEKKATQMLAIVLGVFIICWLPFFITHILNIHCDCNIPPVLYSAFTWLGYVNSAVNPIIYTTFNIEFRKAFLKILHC
Procedure, shortened: (§2)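 Human recombinant receptors expressed in CHO cells (D1, D2L) or CHO-K1 cells (D4.2) were used in radioligand binding assays with [3H]SCH-23390 (D1), [3H]spiperone (D2L) or [3H]dopamine (D4.2). The test compound or its metabolite was tested at a single concentration of 10 μM. Results are expressed as percent inhibition of specific binding.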

dopamine D4.2 receptor = target: T1, dopamine D4.2 receptor (Homo sapiens, UniProt P21917, DEL265-296); experiment: Dopamine D4.2 receptor radioligand binding; settings: 10 μM, human recombinant CHO-K1 cells
T1 sequence (P21917 with tags, fused parts or gaps DEL265-296): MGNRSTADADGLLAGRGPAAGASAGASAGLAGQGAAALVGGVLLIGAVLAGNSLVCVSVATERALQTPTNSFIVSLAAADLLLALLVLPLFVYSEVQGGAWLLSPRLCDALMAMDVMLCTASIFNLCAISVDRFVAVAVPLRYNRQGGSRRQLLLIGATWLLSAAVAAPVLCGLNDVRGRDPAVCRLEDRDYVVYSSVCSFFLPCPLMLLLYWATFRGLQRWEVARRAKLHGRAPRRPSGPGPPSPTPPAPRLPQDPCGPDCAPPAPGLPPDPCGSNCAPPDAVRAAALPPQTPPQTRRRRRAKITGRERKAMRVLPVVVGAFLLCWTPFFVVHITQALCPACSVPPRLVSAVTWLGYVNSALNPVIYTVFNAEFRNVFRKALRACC
Procedure, shortened: as §2

[5] = target: human dopamine transporter (Homo sapiens, UniProt Q01959); experiment: Dopamine transporter radioligand binding
human dopamine transporter, sequence (Q01959 whole entry): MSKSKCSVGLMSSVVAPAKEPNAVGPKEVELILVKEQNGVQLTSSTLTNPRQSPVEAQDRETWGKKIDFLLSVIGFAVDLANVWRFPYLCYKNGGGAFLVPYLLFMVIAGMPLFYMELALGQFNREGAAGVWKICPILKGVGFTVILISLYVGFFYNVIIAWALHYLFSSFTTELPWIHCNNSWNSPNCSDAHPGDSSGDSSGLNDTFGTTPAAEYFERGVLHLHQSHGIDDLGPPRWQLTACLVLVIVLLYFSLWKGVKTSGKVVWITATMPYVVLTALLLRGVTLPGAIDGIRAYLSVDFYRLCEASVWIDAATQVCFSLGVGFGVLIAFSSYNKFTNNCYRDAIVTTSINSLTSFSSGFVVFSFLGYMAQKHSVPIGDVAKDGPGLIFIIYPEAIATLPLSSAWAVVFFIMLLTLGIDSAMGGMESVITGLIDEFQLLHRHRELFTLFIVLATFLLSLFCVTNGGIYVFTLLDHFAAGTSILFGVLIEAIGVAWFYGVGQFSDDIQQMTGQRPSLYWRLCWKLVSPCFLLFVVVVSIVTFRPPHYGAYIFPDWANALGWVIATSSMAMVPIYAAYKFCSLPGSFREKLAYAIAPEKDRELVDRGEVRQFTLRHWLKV
Procedure, shortened: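 Radioligand displacement of RTI-55 from human dopamine transporter expressed in recombinant CHO-K1 cells. Screened first at 10 μM as percent inhibition of specific binding. Then tested at 10 ascending concentrations in half-log steps. IC50 and Hill coefficient from non-linear least-squares regression; Ki by Cheng–Prusoff; four repeats. IC50 then compared with free systemic Cmax.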

[6] = Human free systemic Cmax in clinical studies; format: in vivo; settings: based on 99.2% protein binding
Protein binding, rat = format: in vitro ADME
[7] = tested on: estradiol-induced prolactin release; experiment: Ovariectomized rat estradiol-induced prolactin release; format: in vivo; settings: ovariectomized female rats, 180 mg/kg/day
Procedure, shortened: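 Female Han Wistar rats (350–375 g) were ovariectomized and given jugular and femoral vein catheters, then recovered 7–14 days. Test compound (180 mg/kg/day) or vehicle (1% sodium CMC in 0.1% polysorbate 80) was given orally for 4 days (n = 10/group). On Day 4, estradiol (2 μg/rat) was given IV 1 h post-dose. Remote femoral blood was sampled to 5 h. Plasma prolactin was measured by ELISA. Baseline-subtracted AUC was log-transformed and compared by t-test.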

[8] = Plasma exposure in ovariectomized rat study; format: in vivo; settings: Ticagrelor 180 mg/kg/day, Day 1, 5 h post dose
Procedure, shortened: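 Female Han Wistar rats (350–375 g) ovariectomized and fitted with jugular and femoral vein catheters, then housed tethered at 23 ± 1 °C. Dosed orally at 180 mg/kg/day in 1% sodium carboxymethylcellulose/0.1% polysorbate 80, n = 10 per group. On Day 1, 0.5 mL blood taken 5 h post-dose into lithium heparin; exposure measured by protein precipitation and LC-MS/MS.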

## CCCSc1nc(N[C@@H]2C[C@H]2c2ccc(F)c(F)c2)c2nnn([C@@H]3C[C@H](OCCO)[C@@H](O)[C@H]3O)c2n1 [Ticagrelor]
Plasma exposure; Day 1, 5 h post dose
  Plasma exposure (mean ± SD): 35.9 ± 17.9 µM
Plasma exposure; Week 26, 5 h post dose
  Plasma exposure (mean ± SD): 37.9 ± 10.5 µM
Wistar rats; 20 mg/kg/day
  Mammary fibroadenoma incidence: 22 percentage
  Pituitary hyperplasia and adenoma incidence: 64 percentage
  Uterine adenocarcinoma incidence: 10 percentage
  Uterine adenosquamous carcinoma incidence: 0 percentage
  Uterine squamous cell carcinoma incidence: 0 percentage
Wistar rats; 60 mg/kg/day
  Mammary fibroadenoma incidence: 16 percentage
  Pituitary anterior lobe adenoma in decedent rats: 53 percentage
  Pituitary hyperplasia and adenoma incidence: 73 percentage
  Uterine adenocarcinoma incidence: 12 percentage
  Uterine adenosquamous carcinoma incidence: 2 percentage
  Uterine squamous cell carcinoma incidence: 0 percentage
Wistar rats; 180 mg/kg/day
  Mammary fibroadenoma incidence: 2 ^* percentage
  Pituitary anterior lobe adenoma in decedent rats: 35 ^* percentage
  Pituitary hyperplasia and adenoma incidence: 50 ^* percentage
  Uterine adenocarcinoma incidence: 42 ^*** percentage
  Uterine adenosquamous carcinoma incidence: 4 percentage
  Uterine squamous cell carcinoma incidence: 2 percentage
[1]; female rats, 180 mg/kg/day
  Body weight lower than the control group by the end of study: approximately 20%
  Food consumption: significantly decreased food consumption in 10 out of the last 14 measurements
[1]; male rats
  Food consumption: no consistent food consumption differences
[1]; male rats, high dose group (120 mg/kg/day)
  Body weight difference from the control group at the end of the study: ≤ 10%
[2]
  Mouse lymphoma in vitro: Conclusion: Negative
[2]; 15.7–41.8 μg/mL (4 h + S9), 5.23–15.7 μg/mL (4 h − S9), 15.7–36.6 (24 h − S9)
  Mouse lymphoma in vitro: Results: No increased number of clones associated with treatment
[3]
  Rat micronucleus in vivo: Conclusion: Negative
[3]; M&F, 24 or 48 h post-dose
  Rat micronucleus in vivo: Results: No increased frequency of micronuclei at 24 or 48 h post-dose
[4]; female
  AUC: 1140 to 1360 µg·h/mL
  Cmax: 45000 to 53000 ng/mL
[4]; male
  AUC: 794 to 1240 µg·h/mL
Dopamine D2L receptor
  Inhibition of radioligand binding at the D2L receptor: neither Ticagrelor nor metabolite caused inhibition
Dopamine D4.2 receptor
  Inhibition of radioligand binding at the D4.2 receptor: neither Ticagrelor nor metabolite caused inhibition
[5]; at human free systemic Cmax
  Inhibition of the dopamine transporter at free systemic Cmax levels: minimal inhibition
[5]; at rat free systemic Cmax
  Inhibition of the dopamine transporter at free systemic Cmax levels: > 50%
[6]
  Human free systemic Cmax: 12 nM
Protein binding, rat
  fraction unbound: 0.01
[7]
  Effect on estradiol-induced prolactin release: all but completely blocked the estradiol-induced prolactin release
[8]
  Plasma exposure (mean ± SD): 33.2 ± 10.6 µM
